Results published in ChEMBL document CHEMBL4177542, “A New Combination of a Pleuromutilin Derivative and Doxycycline for Treatment of Multidrug-Resistant Acinetobacter baumannii” (J Med Chem, 2017).
Converted amounts (≈) assume the structure as drawn.

Tests used:
Acinetobacter baumannii [1] = assay: Bactericidal activity against multidrug-resistant Acinetobacter baumannii ATCC BAA 18002 after 48 hrs by resazurin dye based broth microdilution method; format: functional; conditions: for MBC: read-out: MBC99.9
Outline: (§1)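 Broth microdilution in tryptic soy broth. Mid-log cultures (OD600 0.5) treated with serial dilutions from a DMSO stock (1 mg per 100 μL) for 48 h at 37 °C. Resazurin (stock 0.02%) then added for 1 h at 37 °C. MIC is the lowest concentration staying blue; MBC is blue retained over 4 h (99.9% kill), with CFU plating when needed.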

Acinetobacter baumannii [2] = assay: Growth inhibition of multidrug-resistant Acinetobacter baumannii ATCC BAA 18002 after 48 hrs by resazurin dye based broth microdilution method; format: functional; outline: as §1
Vero = assay: Cytotoxicity against African green monkey Vero cells after 72 hrs by MTT assay; format: cell-based, Chlorocebus sabaeus
Outline: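 Vero (ATCC CCL-81) cells in Eagle's MEM with 10% FBS and penicillin-streptomycin, in 96-well plates. Serial dilutions from 0.78 to 200 μg/mL. Tunicamycin, colistin or tobramycin as controls on each plate. Viability by MTT, giving IC50.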

Acinetobacter baumannii [3] = assay: Potentiation of doxycycline-induced antimicrobial activity against Acinetobacter baumannii ATCC 19606 at 0.78 ug/ml in presence of 0.025 ug/ml doxycycline by microdilution broth checkerboard method; format: functional, ATCC 19606 = CIP 70.34 = JCM 6841
Outline: (§2)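 A. baumannii ATCC 19606 in a broth microdilution checkerboard with doxycycline, 96 concentration combinations. ΣFIC = C_A/MIC_A + C_B/MIC_B, taken for wells at the growth/no-growth interface; ΣFIC <0.5 counts as synergy.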

Acinetobacter baumannii [4] = assay: Growth inhibition of Acinetobacter baumannii ATCC 19606 after 48 hrs by resazurin dye based microdilution method; format: functional
Outline: (§3)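 A. baumannii ATCC 19606 grown in tryptic soy broth, 37 °C with shaking, to mid-log (OD 0.5). Cultures treated with serial dilutions of inhibitor (DMSO stock 1 mg/100 μL), 48 h at 37 °C. Resazurin then added, 1 h at 37 °C with shaking. MIC is the lowest concentration staying blue; MBC is blue retained over 4 h, with CFU plating if needed (99.9% kill).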

[5] = Solubility of the compound in water at 10 mg after 24 hrs by HPLC based shake flask method; format: physicochemical
Acinetobacter baumannii [6] = assay: Bactericidal activity against Acinetobacter baumannii ATCC 19606 after 48 hrs by resazurin dye based microdilution method; format: functional; conditions: for MBC: ATCC 19606 = CIP 70.34 = JCM 6841, 48 h, read-out: MBC99.9; outline: as §3
[7] = Half life in Sprague-Dawley rat liver microsomes at 500 ng/ml by LC/MS analysis; format: ADME, microsome
Outline: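 Pooled Sprague-Dawley rat liver microsomes at 1 mg/mL protein in 100 mM phosphate, pH 7.4. Compound at 500 ng/mL final; verapamil as positive control. Pre-equilibrated 5 min at 37 °C, then 1 mM NADPH added. Triplicate samples at 0, 5, 10, 20, 30, 45 and 60 min, quenched in 4 volumes of cold methanol, analysed by LC-MS.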

Acinetobacter baumannii [8] = assay: Potentiation of doxycycline-induced antimicrobial activity against Acinetobacter baumannii ATCC 19606 at 1.56 ug/ml in presence of 0.05 ug/ml doxycycline by microdilution broth checkerboard method; format: functional, ATCC 19606 = CIP 70.34 = JCM 6841; outline: as §2
Pseudomonas aeruginosa [9] = assay: Bactericidal activity against Pseudomonas aeruginosa ATCC 27853 after 48 hrs by resazurin dye based microdilution method; format: functional; conditions: ATCC 27853, 48 h, read-out: MBC99.9; outline: as §1
Staphylococcus aureus [10] = assay: Bactericidal activity against Staphylococcus aureus ATCC 25923 after 48 hrs by resazurin dye based microdilution method; format: functional; conditions: ATCC 25923, 48 h, read-out: MBC99.9; outline: as §1
Pseudomonas aeruginosa [11] = assay: Growth inhibition of Pseudomonas aeruginosa ATCC 27853 after 48 hrs by resazurin dye based microdilution method; format: functional; conditions: ATCC 27853, 48 h; outline: as §1
Escherichia coli [12] = assay: Growth inhibition of Escherichia coli ATCC 10798 after 48 hrs by resazurin dye based microdilution method; format: functional; conditions: ATCC 10798, 48 h; outline: as §1
Escherichia coli [13] = assay: Bactericidal activity against Escherichia coli ATCC 10798 after 48 hrs by resazurin dye based microdilution method; format: functional; conditions: ATCC 10798, 48 h, read-out: MBC99.9; outline: as §1
Klebsiella pneumoniae [14] = assay: Bactericidal activity against Klebsiella pneumoniae ATCC 8047 after 48 hrs by resazurin dye based microdilution method; format: functional; conditions: ATCC 8047, 48 h, read-out: MBC99.9; outline: as §1
Klebsiella pneumoniae [15] = assay: Growth inhibition of Klebsiella pneumoniae ATCC 8047 after 48 hrs by resazurin dye based microdilution method; format: functional; conditions: ATCC 8047, 48 h; outline: as §1
Staphylococcus aureus [16] = assay: Growth inhibition of Staphylococcus aureus ATCC 25923 after 48 hrs by resazurin dye based microdilution method; format: functional; conditions: ATCC 25923, 48 h; outline: as §1
Acinetobacter baumannii [17] = assay: Synergistic antibacterial activity against Acinetobacter baumannii ATCC 19606 infected in C57BL/6 mouse assessed as increase in survival rate at compound to doxycycline ratio of 35:1 administered ip as single dose measured for 5 days; format: functional; conditions: ATCC 19606 = CIP 70.34 = JCM 6841, ip, 120 h
Outline: (§4)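 C57BL/6 mice (n = 5 per group; 4 untreated controls) infected intraperitoneally with A. baumannii ATCC19606 grown at 37 °C and collected by centrifugation, at a dose giving 75% death. Single intraperitoneal dose (2 to 60 mg/kg) given 1 h after infection. Mice monitored for 5 days, with death as the end point; survival rate recorded.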

Acinetobacter baumannii [18] = assay: Antibacterial activity against Acinetobacter baumannii ATCC 19606 infected in C57BL/6 mouse assessed as survival rate at 6 mg/kg, ip administered as single dose measured for 5 days (reference value: <20%); format: functional; conditions: ATCC 19606 = CIP 70.34 = JCM 6841, ip, 120 h; outline: as §4
[19] = Chlorocebus sabaeus, Vero, 72 h, read-out: IC50
[20] = ATCC 19606 = CIP 70.34 = JCM 6841, 48 h
[21] = ATCC 19606 = CIP 70.34 = JCM 6841

| Molecule | MBC (Acinetobacter baumannii [1]) [µg/mL] | MIC (Acinetobacter baumannii [2]; ATCC BAA 18002, 48 h) [µg/mL] | IC50 (Vero; [19]) [µg/mL] | MIC (Acinetobacter baumannii [4]; [20]) [µg/mL] | MBC (Acinetobacter baumannii [6]) [µg/mL] | other results |
| --- | --- | --- | --- | --- | --- | --- |
| C=C[C@]1(C)C[C@@H](OC(=O)CSC(C)(C)CNC(=O)[C@H](NCCN)C(C)C)[C@]2(C)[C@H](C)CC[C@]3(CC[C@@H](O)[C@H]32)[C@@H](C)[C@@H]1O | > 12.5 | 3.15 (≈ 5.16 µM) |  |  |  |  |
| COLISTIN [listing 1 of 2 here] |  |  |  |  |  | IC50 (Vero; vero): > 200 µg/mL |
| CCCCCCCCCCCCC/C=C/C(=O)N[C@H]1[C@H](O[C@H]2O[C@H](CO)[C@@H](O)[C@H](O)[C@H]2NC(C)=O)O[C@H](CC(O)[C@H]2O[C@@H](n3ccc(=O)[nH]c3=O)[C@H](O)[C@@H]2O)[C@H](O)[C@@H]1O (stereo partly drawn) |  |  | 0.2 (≈ 0.237 µM) |  |  |  |
| C=C[C@]1(C)C[C@@H](OC(=O)CSC(C)(C)CNC(=O)[C@H](N)C(C)C)[C@]2(C)[C@H](C)CC[C@]3(CCC(=O)[C@H]32)[C@@H](C)[C@@H]1O [VALNEMULIN] | 25 (≈ 44.3 µM) | 6.25 (≈ 11.1 µM) | 14.9 (≈ 26.4 µM) | 3.13 (≈ 5.54 µM) | 12.5 (≈ 22.1 µM) | fractional inhibitory concentration index (FICI) (Acinetobacter baumannii [3]): 0.375; solubility [5]: Soluble; t1/2 [7]: 34.8 s; fractional inhibitory concentration index (FICI) (Acinetobacter baumannii [8]): 0.375 |
| COLISTIN [listing 2 of 2 here] |  |  |  |  |  | MIC (Acinetobacter baumannii [4]; [21]): 3.13 µg/mL; MBC99.9 (Acinetobacter baumannii [1]): 25 µg/mL; MBC99.9 (Acinetobacter baumannii [6]; [21]): 6.25 µg/mL; MIC (Acinetobacter baumannii [2]): > 12.5 µg/mL |
| C[C@H]1c2cccc(O)c2C(=O)C2=C(O)[C@]3(O)C(=O)C(C(N)=O)=C(O)[C@@H](N(C)C)[C@@H]3[C@@H](O)[C@@H]21.O [DOXYCYCLINE] |  | > 25 |  | 0.3 | 0.4 | MBC (Pseudomonas aeruginosa [9]): 25 µg/mL; MBC (Staphylococcus aureus [10]): 12.5 µg/mL; MIC (Pseudomonas aeruginosa [11]): 12.5 µg/mL; MIC (Escherichia coli [12]): 3.13 µg/mL; MBC (Escherichia coli [13]): 6.25 µg/mL; MBC (Klebsiella pneumoniae [14]): 0.78 µg/mL; MIC (Klebsiella pneumoniae [15]): 0.25 µg/mL; MIC (Staphylococcus aureus [16]): 3.13 µg/mL; ED50 (Acinetobacter baumannii [17]): < 2 mg/kg |
| NC[C@H]1O[C@H](O[C@H]2[C@H](O)[C@@H](O[C@H]3O[C@H](CO)[C@@H](O)[C@H](N)[C@H]3O)[C@H](N)C[C@@H]2N)[C@H](N)C[C@@H]1O [TOBRAMYCIN] | > 25 | > 25 | > 200 | 6.25 (≈ 13.4 µM) | 12.5 (≈ 26.7 µM) | survival at 6 mg/kg (Acinetobacter baumannii [18]): 100% |
| C=C[C@]1(C)C[C@@H](OC(=O)CSC(C)(C)CNC(=O)[C@H](NC(=O)CN)C(C)C)[C@]2(C)[C@H](C)CC[C@]3(CC[C@@H](O)[C@H]32)[C@@H](C)[C@@H]1O | > 12.5 | 3.13 (≈ 5.02 µM) |  | 3.13 (≈ 5.02 µM) |  |  |
